Values after ≈ are worked out from the molar mass of the structure shown. Active and inactive are the calls of the source. The rule behind the calls is not given here.
What was measured:
[1] = system: Streptococcus gordonii; assay: Antimicrobial activity against […] and streptomycin-resistant Streptococcus gordonii Tol1 harboring Tol1 mutation in ptsI after 24 hrs by macrodilution assay; assay type: functional; conditions: Tol1, 24 h
Procedure, shortened: (§1)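 MIC by standard broth macrodilution; streptococci grown at 37°C in BHI broth without aeration.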

[2] = system: Streptococcus gordonii; assay: Antimicrobial activity against […] and streptomycin-resistant Streptococcus gordonii Tol1 harboring Tol1 mutation in ptsI assessed as bacterial count at 2 ug/ml after 24 hrs by macrodilution assay; assay type: functional
[3] = system: Streptococcus gordonii; assay: Antimicrobial activity against wild type streptomycin-susceptible Streptococcus gordonii assessed as bacterial count at 2 ug/ml after 24 hrs by macrodilution method; assay type: functional
Procedure, shortened: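 Time-kill assay: exponentially growing cultures in BHI broth at 37°C without aeration. Penicillin G was added at 2 μg/ml when OD600 reached 0.2 (about 1 × 10^8 CFU/ml). Viable counts were taken on agar plates, and the result is the loss of log10 CFU/ml after 24 h of exposure.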

[4] = system: Streptococcus gordonii; assay: Antimicrobial activity against wild type streptomycin-susceptible Streptococcus gordonii harboring P483R mutation in ptsI assessed as bacterial count at 2 ug/ml after 24 hrs by macrodilution technique
[5] = system: Streptococcus gordonii; assay: Antimicrobial activity against wild type streptomycin-susceptible Streptococcus gordonii after 24 hrs by macrodilution method; assay type: functional; procedure, shortened: as §1
[6] = system: Streptococcus gordonii; assay: Antimicrobial activity against erythromycin- and streptomycin-resistant Streptococcus gordonii Tol1 harboring R483P mutation in ptsI assessed as bacterial count at 2 ug/ml after 24 hrs by macrodilution technique; assay type: functional
[7] = system: Streptococcus gordonii; assay: Antimicrobial activity against wild type streptomycin-susceptible Streptococcus gordonii harboring […] mutation in ptsI infected in Wistar rat assessed as decrease in bacterial infection at 300000 U/kg, sc administered 16 hrs after infection every 12 hrs for 2 days measured within 3 days post last dose; assay type: functional, organism-based
[8] = system: Streptococcus gordonii; assay: Antimicrobial activity against wild type streptomycin-susceptible Streptococcus gordonii infected in Wistar rat assessed as decrease in bacterial infection at 300000 U/kg, sc administered 16 hrs after infection every 12 hrs for 2 days measured within 3 days post last dose; assay type: functional, organism-based
Procedure, shortened: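 Female Wistar rats carried sterile aortic vegetations. After 24 h they were challenged i.v. with 10^7 CFU of exponential-phase streptococci in 0.5 ml saline. From 16 h post-inoculation, procaine penicillin 300,000 U/kg was given s.c. every 12 h for 2 days. Untreated controls were killed at therapy onset, and treated rats 12 h after the trough of the last dose. Vegetations were weighed and plated for CFU.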

[9] = system: Streptococcus gordonii; assay: (§2) Antimicrobial activity against erythromycin- and streptomycin-resistant Streptococcus gordonii Tol1 harboring R483P mutation in ptsI infected in Wistar rat assessed as protection against bacterial infection at 300000 U/kg, sc administered 16 hrs after infection every 12 hrs for 2 days measured within 3 days post last dose; assay type: functional, organism-based
[10] = system: Streptococcus gordonii; assay: Antimicrobial activity against wild type streptomycin-susceptible Streptococcus gordonii harboring […] mutation in ptsI assessed as decrease in [14C]glucose uptake at 2 ug/ml after 60 mins by liquid scintillation counting; assay type: functional, organism-based
Procedure, shortened: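 Cells grown in BHI to OD550 ca 0.3, exposed to 2 μg/ml penicillin for 20, 40 or 60 min, washed in PBS-5 mM MgCl2, preincubated 10 min at 35°C; uptake started with [14C]glucose (600 dpm/nmol), aliquots diluted in cold stopping buffer, filtered on glass fibre, counted by liquid scintillation; 4°C high-dilution adsorption control.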

[11] = system: Streptococcus gordonii; assay: Antimicrobial activity against wild type streptomycin-susceptible Streptococcus gordonii assessed as decrease in [14C]glucose uptake at 2 ug/ml after 60 mins by liquid scintillation counting; assay type: functional, organism-based
Procedure, shortened: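 Cells were grown in BHI to OD550 of about 0.3, then exposed to penicillin at 2 μg/ml for 20, 40 or 60 min. They were washed in PBS-5 mM MgCl2, concentrated, and preincubated for 10 min at 35°C. Uptake was started with 20 mM stock [14C]glucose (600 dpm/nmol). Timed aliquots went into cold stop buffer, were filtered on glass fiber, and were counted by scintillation. A 4°C high-dilution sample corrected for nonspecific binding.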

[12] = system: Streptococcus gordonii; assay: as §2, with “[…]” for “erythromycin-”, “Tol1” for “R483P”, “mutation” for “mutation in ptsI”; assay type: functional, organism-based

Compound	MIC [1] [ng/mL]	Activity [2] [log10CFU/ml]	Activity [3] [log10CFU/ml]	Activity [4] [log10CFU/ml]	MIC [5] [ng/mL]	Activity [6] [log10CFU/ml]	inhibition [7]	inhibition [8]	Activity [9]	inhibition [10]	inhibition [11]	inhibition [12]
C[C@@H](O)[C@H]1C(=O)N2C(C(=O)O)=C(SCCNC=N)C[C@H]12 [IMIPENEM ANHYDROUS]	4 (≈ 0.0134 µM)	2	6.1	2.1	4 (≈ 0.0134 µM)	5.3						
CC1(C)S[C@@H]2[C@H](NC(=O)Cc3ccccc3)C(=O)N2[C@H]1C(=O)O [PENICILLIN G]	8 (≈ 0.0239 µM)	0.6	4.5	0.7	8 (≈ 0.0239 µM)	3.9	inactive	Active	Active	Active	Active	inactive

From ChEMBL document CHEMBL1212757, “A single mutation in enzyme I of the sugar phosphotransferase system confers penicillin tolerance to Streptococcus gordonii” (2010)
